Published values from different studies.
≈ marks a conversion by molar mass, not a printed value.

| SMILES | organism | assay | system | setting | measurement | value |
| --- | --- | --- | --- | --- | --- | --- |
| C[C@@H]1[C@H](O)[C@@H](C)/C=C/C=C/C=C/C=C/C=C/C=C/C=C/[C@H](O[C@@H]2O[C@H](C)[C@@H](O)[C@H](N)[C@@H]2O)C[C@@H]2O[C@](O)(C[C@@H](O)C[C@@H](O)[C@H](O)CC[C@@H](O)C[C@@H](O)CC(=O)O[C@H]1C)C[C@H](O)[C@H]2C(=O)O | Trichophyton mentagrophytes | microbial growth, broth dilution | ATCC9533 | 96 h | MIC | 8 µg/mL (≈ 8.66 µM) |
| CN(Cc1ccc(C(C)(C)C)cc1)Cc1cccc2ccccc12 | Trichophyton mentagrophytes | microbial growth, disc diffusion | ATCC18748 | 0.0005 µg/mL, 72 h | inhibition zone | 14.5 mm |
| Cc1c(C(N)=S)c(N)n(N)c(=O)c1C#N | Enterobacter cloacae | microbial growth, well diffusion | ATCC23355 | 500 µg/mL | inhibition zone | 19 mm |
| O=C1C(Br)=C(Br)C(=O)c2ccccc21 | Trichophyton mentagrophytes | microbial growth, broth dilution | ATCC9533 | 96 h | MIC | < 1.56 µg/mL |
| O=C1C=C2NCCc3c[nH]c(c32)C1=O | Babesia divergens | parasite growth, SYBR Green | – | 60 h, blood stage | IC50 | 10000 nM |
| N#Cc1c(-c2ccc(Cl)cc2Cl)c(C(N)=O)c(N)n(N)c1=O | Enterobacter cloacae | microbial growth, well diffusion | ATCC23355 | 500 µg/mL | inhibition zone | 14 mm |
| O=C1c2[nH]cc3c2C(=NCC3)c2c(-c3ccc(O)cc3)c[nH]c21 | Babesia divergens | parasite growth, SYBR Green | – | 60 h, blood stage | IC50 | 614 nM |
| N#Cc1c(-c2ccc(OCc3ccccc3)cc2)c(C(N)=S)c(N)n(N)c1=O | Enterobacter cloacae | microbial growth, well diffusion | ATCC23355 | 500 µg/mL | inhibition zone | 15 mm |
| O=C1C(NCCc2c[nH]c3ccccc23)=CC2=NCCc3c[nH]c1c32 | Babesia divergens | parasite growth, SYBR Green | – | 60 h, blood stage | IC50 | 970 nM |
| CN(Cc1ccc(C2(C(F)(F)F)CC2)cc1)Cc1cccc2ccccc12 | Trichophyton mentagrophytes | microbial growth, disc diffusion | ATCC18748 | 0.001 µg/mL, 72 h | inhibition zone | 8.5 mm |
| CC(=O)Oc1ccc(-c2c(C(N)=O)c(N)n(N)c(=O)c2C#N)cc1 | Enterobacter cloacae | microbial growth, well diffusion | ATCC23355 | 500 µg/mL | inhibition zone | 12 mm |
| Cn1cc2c3c1C(=O)C(NCCc1ccc(O)cc1)=CC3=[N+](C)CC2 | Babesia divergens | parasite growth, SYBR Green | – | 60 h, blood stage | IC50 | 12.2 nM |
